Data as given in ChEMBL document CHEMBL1123859, “Substituted arylmethyl phenyl ethers. 1. A novel series of 5-lipoxygenase inhibitors and leukotriene antagonists” (J Med Chem, 1987).

Experiments:
[1] = target: T1, Polyunsaturated fatty acid 5-lipoxygenase (Rattus norvegicus) (UniProt P12527); test: IC50 for inhibition of rat neutrophil 5-lipoxygenase (5-LO)
T1 sequence (whole entry): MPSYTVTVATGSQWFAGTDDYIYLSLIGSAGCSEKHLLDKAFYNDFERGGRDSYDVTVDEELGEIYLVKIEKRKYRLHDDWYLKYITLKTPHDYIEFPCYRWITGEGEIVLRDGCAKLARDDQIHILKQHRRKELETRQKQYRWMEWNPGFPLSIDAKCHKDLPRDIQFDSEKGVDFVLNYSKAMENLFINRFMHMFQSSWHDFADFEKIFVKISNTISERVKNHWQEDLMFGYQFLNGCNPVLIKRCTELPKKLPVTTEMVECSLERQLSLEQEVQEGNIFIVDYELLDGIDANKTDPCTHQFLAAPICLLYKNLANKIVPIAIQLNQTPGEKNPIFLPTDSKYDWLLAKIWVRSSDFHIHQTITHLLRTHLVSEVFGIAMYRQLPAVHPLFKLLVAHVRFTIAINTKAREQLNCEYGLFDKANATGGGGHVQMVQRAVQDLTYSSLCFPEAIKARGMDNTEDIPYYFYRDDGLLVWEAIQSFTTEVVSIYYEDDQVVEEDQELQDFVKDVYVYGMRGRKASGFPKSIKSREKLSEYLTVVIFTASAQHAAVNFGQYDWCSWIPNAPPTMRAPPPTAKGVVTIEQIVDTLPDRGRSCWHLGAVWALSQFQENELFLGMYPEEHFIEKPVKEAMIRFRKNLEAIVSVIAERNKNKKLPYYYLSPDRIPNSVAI

Cavia porcellus [2] = organism: Cavia porcellus; test: Percent inhibition of LTC4-induced contraction in guinea pig parenchymal strip test, at a concentration of 100 uM; assay type: functional
Outline: (§1)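 Guinea pig lung parenchymal strips were held in a tissue bath. Repeated 1 μM histamine challenges gave a control response used to normalize all later responses. Compounds were first checked at 30 μM alone for intrinsic activity. After preincubation (usually 5 min), strips were challenged with 0.2 nM LTC4. Inhibition of the contraction was scored, and 20% or less counted as ineffective.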

Cavia porcellus [3] = organism: Cavia porcellus; test: Percent inhibition of LTC4-induced contraction in guinea pig parenchymal strip test, at a concentration of 30 uM; assay type: functional
Outline: as §1

[4] = target: T2, Polyunsaturated fatty acid 5-lipoxygenase (Rattus norvegicus, UniProt P12527); test: Inhibition of rat neutrophil 5- Lipoxygenase (5-LO); conditions: read-out: I50
T2 sequence (P12527 whole entry): T1 sequence (whole entry)
Outline: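 Approximately 2 × 10^6 glycogen-elicited rat neutrophils in buffer were incubated for 3 min with 4 μM [14C]arachidonic acid and 0.8 μM calcium ionophore A23187. Net 5-HETE was taken as the cell-containing control minus the buffer-only blank. Each assay was run in triplicate.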

Cavia porcellus [5] = organism: Cavia porcellus; test: Percent inhibition of LTC4-induced contraction in guinea pig parenchymal strip test, at a concentration of 10 uM; assay type: functional
Outline: as §1

[6] = target: T2, Polyunsaturated fatty acid 5-lipoxygenase; test: Inhibition of rat neutrophil 5- Lipoxygenase (5-LO),; conditions: read-out: I50
Outline: (§2)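 Approximately 2 × 10^6 glycogen-elicited rat neutrophils in buffer were incubated for 3 min with 4 μM [14C]arachidonic acid and 0.8 μM calcium ionophore A23187. Net 5-HETE was taken as the cell-containing control minus the buffer-only blank. […] Each assay was run in triplicate.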

Cavia porcellus [7] = organism: Cavia porcellus; test: Percent inhibition of LTC4-induced contraction in guinea pig parenchymal strip test, at a concentration of 3.6 uM; assay type: functional
Outline: as §1

Cavia porcellus [8] = organism: Cavia porcellus; test: Percent inhibition of LTC4-induced contraction in guinea pig parenchymal strip test, at a concentration of 19 uM; assay type: functional
Outline: as §1

Cavia porcellus [9] = organism: Cavia porcellus; test: Percent inhibition of LTC4-induced contraction in guinea pig parenchymal strip test, at a concentration of 15 uM; assay type: functional
Outline: as §1

[10] = target: T1, Polyunsaturated fatty acid 5-lipoxygenase (Rattus norvegicus); test: Percent inhibition of rat neutrophil 5- Lipoxygenase (5-LO) at 100 uM
Outline: as §2

Cavia porcellus [11] = organism: Cavia porcellus; test: Percent inhibition of LTC4-induced contraction in guinea pig parenchymal strip test, at a concentration of 22 uM,; assay type: functional
Outline: as §1

Cavia porcellus [12] = organism: Cavia porcellus; test: Percent inhibition of LTC4-induced contraction in guinea pig parenchymal strip test, at a concentration of 9 uM; assay type: functional
Outline: as §1

Cavia porcellus [13] = organism: Cavia porcellus; test: Percent inhibition of LTC4-induced contraction in guinea pig parenchymal strip test, at a concentration of 8 uM; assay type: functional
Outline: as §1

Cavia porcellus [14] = organism: Cavia porcellus; test: Percent inhibition of LTC4-induced contraction in guinea pig parenchymal strip test, at a concentration of 12 uM; assay type: functional
Outline: as §1

Cavia porcellus [15] = organism: Cavia porcellus; test: Percent inhibition of LTC4-induced contraction in guinea pig parenchymal strip test, at a concentration of 20 uM; assay type: functional
Outline: as §1

Cavia porcellus [16] = organism: Cavia porcellus; test: Percent inhibition of LTC4-induced contraction in guinea pig parenchymal strip test, at a concentration of 40 uM; assay type: functional
Outline: as §1

Row | SMILES | IC50 [1] [µM] | inhibition at 30 µM (Cavia porcellus [3]) [%] | also measured
1 | CCCCCC(O)c1cccc(OCc2ccncc2)c1 (centres undefined) | 2.7 |  | inhibition at 100 µM (Cavia porcellus [2]): 50%
2 | CCCCCC(=O)c1cccc(/C=C\c2ccccc2)c1 | 45 | -20 | 
3 | CCCCC(O)c1cccc(OCc2ccccc2C(=O)OC)c1 (centres undefined) | 2.5 | 35 | 
4 | CCCCC(C)(C)C(O)c1cccc(OCc2cccc(C(=O)OC)c2)c1 (centres undefined) |  | 0 | IC50 [4]: 2000 nM
5 | CCCCCC(C)(O)c1cccc(OCc2ccccc2)c1 (centres undefined) | 1 | 10 | 
6 | CCCCCC(O)c1cccc(OCc2ccc(C(=O)O)cc2)c1 (centres undefined) | 21 | 22 | 
7 | CCCCCC(O)c1cccc(OCc2cccc(C#N)c2)c1 (centres undefined) | 17 |  | inhibition at 10 µM (Cavia porcellus [5]): 3%
8 | CCCCCC(O)c1cccc(/C=C/c2ccccc2)c1 (centres undefined) | 4.5 | 12 | 
9 | CCCCCC(O)c1cccc(OCc2cccc(C=O)c2)c1 (centres undefined) | 4 |  | 
10 | CCCCCC(OC(C)=O)c1cccc(OCc2cccc(C(=O)OC)c2)c1 (centres undefined) | 5 | 5 | 
11 | CCCCCC(O)c1cccc(OCc2cccc(C(N)=O)c2)c1 (centres undefined) | 2 |  | inhibition at 10 µM (Cavia porcellus [5]): 0%
12 | CCCCCC(=O)c1cccc(OCc2ccccc2)c1 | 2 |  | inhibition at 100 µM (Cavia porcellus [2]): 50%
13 | CCCCCC(O)c1cccc(OCc2ccccc2)c1 (centres undefined) | 2.7 |  | inhibition at 100 µM (Cavia porcellus [2]): 10%
14 | CCCCC(C)(C)C(=O)c1cccc(OCc2ccccc2)c1 |  | 11 | IC50 [6]: 7.5 µM
15 | CCCCCC(O)c1cccc(OCc2ccc3ccccc3n2)c1 (centres undefined) [REV-5901] |  |  | inhibition at 3.6 µM (Cavia porcellus [7]): 50%
16 | CCCCC(O)c1cccc(OCc2ccccc2C(=O)O)c1 (centres undefined) | 10 |  | inhibition at 19 µM (Cavia porcellus [8]): 50%
17 | CCCCC(C)(C)C(C)(O)c1cccc(OCc2ccccc2)c1 (centres undefined) | 2.4 | 10 | 
18 | CCCCCC(O)c1cccc(OCc2cccc(CC(=O)OC)c2)c1 (centres undefined) | 5.8 | 19 | 
19 | CCCCCC(O)c1cccc(Oc2ccc3ccccc3n2)c1 (centres undefined) | 0.35 | 26 | 

Row | SMILES | IC50 [1] [µM] | inhibition at 30 µM (Cavia porcellus [3]) [%] | also measured
20 | CCCCCC(O)c1cccc(OCc2cccc(CN)c2)c1 (centres undefined) | 36 | 0 | 
21 | CCCCCC(O)c1cccc(Oc2ccccc2)c1 (centres undefined) | 1.2 | 50 | 
22 | CCCCCC(O)c1cccc(OCc2ccc(OCC(=O)OC)cc2)c1 (centres undefined) | 4.8 |  | 
23 | CCCCC(O)c1cccc(OCc2ccccc2CO)c1 (centres undefined) |  |  | IC50 [4]: 4000 nM; inhibition at 15 µM (Cavia porcellus [9]): 50%
24 | CCCCCC(O)c1cccc(OCc2cccc(C(F)(F)F)c2)c1 (centres undefined) |  | 10 | IC50 [4]: 4000 nM
25 | CCCCC(OC1CCCCO1)c1cccc(OCc2ccccc2C(=O)OC)c1 (centres undefined) | 14 |  | 
26 | CCCCCC(O)c1cccc(COc2ccccc2)c1 (centres undefined) | 6.7 | 19 | 
27 | CCCCCC(O)c1cccc(OCc2cccc(C(=O)OC)c2)c1 (centres undefined) |  | 20 | IC50 [6]: 1 µM
28 | CCCCCC(O)c1cccc(O)c1 (centres undefined) |  |  | inhibition [10]: 43%
29 | CCCCCC(C)(O)c1cccc(OCc2ccccn2)c1 (centres undefined) |  |  | IC50 [4]: 430 nM; inhibition at 22 µM (Cavia porcellus [11]): 50%
30 | CCCCCC(O)c1cccc(OCc2cccc(C(=O)OC)n2)c1 (centres undefined) |  |  | IC50 [4]: 1900 nM
31 | CCCCCC(O)c1cccc(OCc2cccnc2)c1 (centres undefined) | 2.7 |  | inhibition at 9 µM (Cavia porcellus [12]): 50%
32 | CCCC/C=C(/C)c1ccccc1OCc1cccc(C(=O)OC)c1 | 5 | 7 | 
33 | CCCCCC(C)(O)c1cccc(OCc2ccc3ccccc3n2)c1 (centres undefined) |  |  | IC50 [4]: 130 nM; inhibition at 8 µM (Cavia porcellus [13]): 50%
34 | CCCC/C=C/c1ccc(OCc2cccc(C(=O)OC)c2)cc1 | > 100 | 26 | 
35 | CCCCCC(O)c1cccc(OCc2ccc(C(=O)OC)cc2)c1 (centres undefined) | 3.2 |  | inhibition at 10 µM (Cavia porcellus [5]): 0%
36 | CCCC/C=C\c1cccc(OCc2ccc3ccccc3n2)c1 | > 10 |  | inhibition at 12 µM (Cavia porcellus [14]): 50%
37 | CCCCCC(=O)c1cccc(OCc2cccc(C(N)=O)c2)c1 | 0.6 | 5 | 
38 | CCCCCC(=O)c1cccc(OCc2cccc(C#N)c2)c1 |  | -30 | IC50 [4]: 6000 nM

Row | SMILES | IC50 [1] [µM] | inhibition at 30 µM (Cavia porcellus [3]) [%] | also measured
39 | CCCCC[C@H](O)/C=C/C=C\C/C=C\C/C=C\CCCC(=O)O [ICOMUCRET] |  |  | IC50 [4]: 1450 nM
40 | CCCCCC(=O)c1cccc(/C=C/c2ccccc2)c1 | > 100 | 0 | 
41 | CCCCCC(O)c1cccc(OCc2ccccn2)c1 (centres undefined) | 0.5 | 37 | 
42 | CCCCC(C)(C)C(O)c1cccc(OCc2ccccc2)c1 (centres undefined) | 2.5 |  | 
43 | CCCCCC(O)c1cccc(/C=C\c2ccccc2)c1 (centres undefined) | 6.4 | 5 | 
44 | CCCCCC(OC1CCCCO1)c1cccc(OCc2cccc(C(=O)OC)c2)c1 (centres undefined) | 23 | 0 | 
45 | CCCCC(C)C(O)c1cccc(OCc2ccccc2)c1 (centres undefined) | 3 | 0 | 
46 | CCCCCC(=O)c1cccc(OCc2ccc3ccccc3n2)c1 |  |  | IC50 [4]: 370 nM; inhibition at 20 µM (Cavia porcellus [15]): 50%
47 | CCCCCC(OC)c1cccc(OCc2cccc(C(=O)OC)c2)c1 (centres undefined) | 10 | 22 | 
48 | CCCCCC(O)c1cccc(OCc2cccc(CC(=O)O)c2)c1 (centres undefined) | 2.5 |  | inhibition at 40 µM (Cavia porcellus [16]): 50%
49 | CCCCCC(O)c1cccc(OCc2ccc3ccccc3c2)c1 (centres undefined) | 5 | 10 | 
50 | CCCCCC(O)c1cccc(OCc2ccccc2C(=O)OC)c1 (centres undefined) | 0.6 | 23 | 
51 | CCCCCC(O)c1cccc(OCc2cccc(C#N)n2)c1 (centres undefined) | 30 |  | inhibition at 10 µM (Cavia porcellus [5]): 36%
52 | CCCCCC(O)c1ccccc1OCc1cccc(C(=O)OC)c1 (centres undefined) | 3.2 |  | inhibition at 20 µM (Cavia porcellus [15]): 50%
53 | CCCCCC(O)c1cccc(OCc2cccc(C(=O)O)n2)c1 (centres undefined) |  | 50 | IC50 [6]: 5 µM
54 | CCCCCC(O)c1cccc(OCc2cccc(C(=O)O)c2)c1 (centres undefined) |  | 30 | IC50 [6]: 20.5 µM
55 | CCCCCC(O)c1cccc(OCc2ccccc2C(=O)O)c1 (centres undefined) | 30 |  | inhibition at 20 µM (Cavia porcellus [15]): 50%
56 | CCCCCC(NC)c1cccc(OCc2ccccc2)c1 (centres undefined) | 22 | 50 | 
